Measured values published in BindingDB's records for doi:10.1021/acs.jmedchem.5b01961 (Catabasis Pharmaceuticals, 2016).

Target: T1, Sterol regulatory element-binding protein 2 (Homo sapiens, UniProt Q12772)
T1 sequence (Q12772 whole entry): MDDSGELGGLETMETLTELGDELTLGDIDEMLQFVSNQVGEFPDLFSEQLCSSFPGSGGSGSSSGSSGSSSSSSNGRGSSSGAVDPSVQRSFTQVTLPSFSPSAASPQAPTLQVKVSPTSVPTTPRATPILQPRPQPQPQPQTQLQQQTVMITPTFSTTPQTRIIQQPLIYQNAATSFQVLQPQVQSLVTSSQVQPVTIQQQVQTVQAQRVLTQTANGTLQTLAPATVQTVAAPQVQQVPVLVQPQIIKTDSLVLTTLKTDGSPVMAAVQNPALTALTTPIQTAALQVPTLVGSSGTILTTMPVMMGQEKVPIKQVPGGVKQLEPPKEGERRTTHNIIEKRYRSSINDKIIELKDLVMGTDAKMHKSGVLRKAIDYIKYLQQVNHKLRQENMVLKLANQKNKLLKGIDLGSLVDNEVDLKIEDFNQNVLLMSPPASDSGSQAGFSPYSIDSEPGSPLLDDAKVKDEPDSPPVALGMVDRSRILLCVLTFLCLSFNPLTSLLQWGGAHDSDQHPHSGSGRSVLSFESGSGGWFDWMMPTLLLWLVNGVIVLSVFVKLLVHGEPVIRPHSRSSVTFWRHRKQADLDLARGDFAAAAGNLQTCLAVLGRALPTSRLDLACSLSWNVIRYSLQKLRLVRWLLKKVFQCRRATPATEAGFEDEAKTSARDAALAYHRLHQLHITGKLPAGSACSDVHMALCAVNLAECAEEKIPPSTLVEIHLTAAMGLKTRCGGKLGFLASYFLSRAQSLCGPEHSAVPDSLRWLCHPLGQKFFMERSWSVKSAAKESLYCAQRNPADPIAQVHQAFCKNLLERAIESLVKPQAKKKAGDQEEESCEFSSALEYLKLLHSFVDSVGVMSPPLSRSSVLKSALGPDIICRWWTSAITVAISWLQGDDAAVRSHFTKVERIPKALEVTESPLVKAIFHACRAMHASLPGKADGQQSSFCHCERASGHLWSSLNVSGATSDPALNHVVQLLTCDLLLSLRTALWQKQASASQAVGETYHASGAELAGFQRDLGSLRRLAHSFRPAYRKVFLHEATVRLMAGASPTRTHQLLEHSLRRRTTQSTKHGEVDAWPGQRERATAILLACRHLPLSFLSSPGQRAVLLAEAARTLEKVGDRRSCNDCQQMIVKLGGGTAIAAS
Assay: Inhibition of SREBP2 in human HepG2 cells assessed as reduction of PCSK9 secretion after 16 hrs by ELISA
Method in brief: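 HepG2 cells treated with compound; secreted PCSK9 in culture supernatants measured with a human-specific PCSK9 ELISA.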

Work on `CC/C=C\C/C=C\C/C=C\C/C=C\C/C=C\CCCC(=O)NCCNC(=O)c1cccnc1` yielded an IC50 of 17 µM.
